Results from different studies.
Lines come from different studies, so protocols differ. Values after ≈ are worked out from the molar mass of the structure shown.

| Structure (SMILES) | tested on | test | test system | conditions | quantity | value |
| --- | --- | --- | --- | --- | --- | --- |
| Cc1cc(/C=C/C#N)cc(C)c1Nc1ccnc(Nc2ccc(C#N)cc2)n1 | Human immunodeficiency virus 1 | viral replication, inhibitor | TZM-bl, IIIB | 48 h | EC50 | 0.00089 µM |
| CC(=O)ON=C1C=CC(=C(C#N)c2ccccc2)C=C1 | HDF-1 | cell growth or viability, MTT |  | 72 h | IC50 | 24 µg/mL |
| C=CCNc1c2c([nH]c(=O)c1C(=O)OCC)CCC2 | Human immunodeficiency virus 1 | viral replication, inhibitor | IIIB | 72 h | EC50 | > 100 µM |
| O=C(N[C@@H](CSCc1ccccc1)C(=O)NO)c1ccccc1 | HCC4006 | cell growth or viability, MTT |  | 48 h | IC50 | 68.2 µM |
| CCOC(=O)c1c(NCCO)c2c([nH]c1=O)CCC2 | Human immunodeficiency virus 1 | viral replication, inhibitor | IIIB | 72 h | EC50 | > 100 µM |
| CC(C)(C#Cc1ccc(-c2ccc(Cl)c3c(NS(C)(=O)=O)nn(CC(F)(F)F)c23)c([C@@H](CC2CCCC2)NC(=O)Cn2nc(C(F)(F)F)c3c2C(F)(F)[C@H]2C[C@@H]32)n1)S(C)(=O)=O | Human immunodeficiency virus 1 | viral replication, inhibitor |  |  | EC50 | 0.0123 µM |
| C=CCCCNc1c2c([nH]c(=O)c1C(=O)OCC)CCC2 | Human immunodeficiency virus 1 | viral replication, inhibitor | IIIB | 72 h | EC50 | 45.4 µM |
| O=[N+]([O-])c1cn2c(n1)OC[C@@H](OCc1ccc(OC(F)(F)F)cc1)C2 | Mycobacterium marinum | microbial growth |  |  | MIC90 | 50 µM (≈ 18 µg/mL) |
| CCOC(=O)c1c(NCCC(C)C)c2c([nH]c1=O)CCC2 | Human immunodeficiency virus 1 | viral replication, inhibitor | IIIB | 72 h | EC50 | 9.09 µM |
| CO[C@H]1/C=C/O[C@@]2(C)Oc3c(C)c(O)c4c(O)c(c(/C=N/N5CCN(C)CC5)c(O)c4c3C2=O)NC(=O)/C(C)=C\C=C\[C@H](C)[C@H](O)[C@@H](C)[C@@H](O)[C@@H](C)[C@H](OC(C)=O)[C@@H]1C | Mycobacterium marinum | microbial growth |  |  | MIC90 | 10 µM (≈ 8.23 µg/mL) |
| CC(C)(C#Cc1ccc(-c2ccc(Cl)c3c(NS(C)(=O)=O)nn(CC(F)(F)F)c23)c([C@H](CC2CCCCC2)NC(=O)Cn2nc(C(F)(F)F)c3c2C(F)(F)[C@H]2C[C@@H]32)n1)S(C)(=O)=O | Human immunodeficiency virus 1 | viral replication, inhibitor |  |  | EC50 | 0.0007 µM |
| Cc1nc(Nc2ncc(C(=O)Nc3c(C)cccc3Cl)s2)cc(N2CC[C@H](O)C2)n1 | CCRF-CEM | cell growth or viability, ATP luminescence |  | 72 h | IC50 | > 10 µM |
| CC(C)(C#Cc1ccc(-c2ccc(Cl)c3c(NS(C)(=O)=O)nn(CC(F)(F)F)c23)c([C@H](CC2CC2)NC(=O)Cn2nc(C(F)(F)F)c3c2C(F)(F)[C@@H]2C[C@H]32)n1)S(C)(=O)=O | Human immunodeficiency virus 1 | viral replication, inhibitor |  |  | EC50 | 0.0009 µM |
| O=c1[nH]ncc(NN=Cc2cn(-c3ccccc3)nc2-c2ccccc2)c1Cl | CCRF-CEM | cell growth or viability |  | 48 h | CC50 | 4.78 µM |
